Assay results published in ChEMBL document CHEMBL3734702, “Design of Specific Serine Protease Inhibitors Based on a Versatile Peptide Scaffold: Conversion of a Urokinase Inhibitor to a Plasma Kallikrein Inhibitor” (J Med Chem, 2015).
Where a SMILES comes first, the peptide text is derived from it. Bridges are numbered along the chain shown (N, C = ends). [ ]: non-standard residue; d: D form. Ala(1-amidino-4-piperidyl) = N=C(N)N1CCC(C[C@H](N)C(=O)O)CC1

Legend:
Prothrombin [1] = biological target: Prothrombin (Homo sapiens, UniProt P00734); test: Inhibition of human thrombin after 15 mins using H-D-Ile-Pro-Arg-p-nitroanilide as substrate
Method in brief: (§1)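 Chromogenic substrate was added at about its KM; for KLK1 this was S-2251. Initial velocities were monitored at 405 nm.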

[2] = biological target: Tissue-type plasminogen activator (Mus musculus, UniProt P11214); test: Inhibition of mouse tPA after 15 mins using Z-D-Arg-Gly-Arg-p-nitroanilide as substrate; method in brief: as §1
Sequence of Tissue-type plasminogen activator (Mus musculus, UniProt P11214) (P11214 whole entry): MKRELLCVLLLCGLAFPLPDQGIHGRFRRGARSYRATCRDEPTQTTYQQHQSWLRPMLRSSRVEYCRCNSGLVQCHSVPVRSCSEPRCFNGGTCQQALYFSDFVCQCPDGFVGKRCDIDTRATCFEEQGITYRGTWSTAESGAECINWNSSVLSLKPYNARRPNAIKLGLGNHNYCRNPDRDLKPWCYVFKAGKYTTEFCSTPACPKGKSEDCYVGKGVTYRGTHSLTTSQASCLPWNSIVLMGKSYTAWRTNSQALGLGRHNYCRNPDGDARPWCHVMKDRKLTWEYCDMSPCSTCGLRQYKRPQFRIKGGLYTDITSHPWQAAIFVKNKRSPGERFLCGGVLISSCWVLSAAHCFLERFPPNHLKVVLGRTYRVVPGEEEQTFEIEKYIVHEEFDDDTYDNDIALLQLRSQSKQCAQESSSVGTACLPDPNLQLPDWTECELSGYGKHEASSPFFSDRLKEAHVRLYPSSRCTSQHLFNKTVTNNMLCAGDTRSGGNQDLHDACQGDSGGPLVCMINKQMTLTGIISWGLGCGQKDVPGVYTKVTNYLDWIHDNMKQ

Prothrombin [3] = biological target: Prothrombin (Mus musculus, UniProt P19221); test: Inhibition of mouse thrombin after 15 mins using H-D-Ile-Pro-Arg-p-nitroanilide as substrate; method in brief: as §1
[4] = biological target: Vitamin K-dependent protein C (Homo sapiens, UniProt P04070); test: Inhibition of human activated protein C after 15 mins using H-D-Ile-Pro-Arg-p-nitroanilide as substrate; method in brief: as §1
Sequence of Vitamin K-dependent protein C (P04070 43-197 limits assumed): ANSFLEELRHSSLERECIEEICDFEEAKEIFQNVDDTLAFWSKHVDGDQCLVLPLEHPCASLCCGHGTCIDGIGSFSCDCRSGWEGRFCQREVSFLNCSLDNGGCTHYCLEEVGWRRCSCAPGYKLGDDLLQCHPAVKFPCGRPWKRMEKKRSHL
Sequence of Vitamin K-dependent protein C (P04070 212-461 limits assumed): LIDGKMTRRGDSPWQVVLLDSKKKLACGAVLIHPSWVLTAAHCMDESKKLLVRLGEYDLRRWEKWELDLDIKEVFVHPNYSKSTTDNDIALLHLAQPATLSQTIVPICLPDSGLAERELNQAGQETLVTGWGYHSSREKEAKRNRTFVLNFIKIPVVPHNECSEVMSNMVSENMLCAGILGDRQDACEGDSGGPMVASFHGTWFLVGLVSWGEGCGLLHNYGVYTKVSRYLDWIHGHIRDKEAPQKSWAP

[5] = biological target: T1, Suppressor of tumorigenicity 14 protein (Homo sapiens, UniProt Q9Y5Y6); test: Inhibition of human matriptase after 15 mins using H-D-Ile-Pro-Arg-p-nitroanilide as substrate
T1 sequence (Q9Y5Y6 whole entry): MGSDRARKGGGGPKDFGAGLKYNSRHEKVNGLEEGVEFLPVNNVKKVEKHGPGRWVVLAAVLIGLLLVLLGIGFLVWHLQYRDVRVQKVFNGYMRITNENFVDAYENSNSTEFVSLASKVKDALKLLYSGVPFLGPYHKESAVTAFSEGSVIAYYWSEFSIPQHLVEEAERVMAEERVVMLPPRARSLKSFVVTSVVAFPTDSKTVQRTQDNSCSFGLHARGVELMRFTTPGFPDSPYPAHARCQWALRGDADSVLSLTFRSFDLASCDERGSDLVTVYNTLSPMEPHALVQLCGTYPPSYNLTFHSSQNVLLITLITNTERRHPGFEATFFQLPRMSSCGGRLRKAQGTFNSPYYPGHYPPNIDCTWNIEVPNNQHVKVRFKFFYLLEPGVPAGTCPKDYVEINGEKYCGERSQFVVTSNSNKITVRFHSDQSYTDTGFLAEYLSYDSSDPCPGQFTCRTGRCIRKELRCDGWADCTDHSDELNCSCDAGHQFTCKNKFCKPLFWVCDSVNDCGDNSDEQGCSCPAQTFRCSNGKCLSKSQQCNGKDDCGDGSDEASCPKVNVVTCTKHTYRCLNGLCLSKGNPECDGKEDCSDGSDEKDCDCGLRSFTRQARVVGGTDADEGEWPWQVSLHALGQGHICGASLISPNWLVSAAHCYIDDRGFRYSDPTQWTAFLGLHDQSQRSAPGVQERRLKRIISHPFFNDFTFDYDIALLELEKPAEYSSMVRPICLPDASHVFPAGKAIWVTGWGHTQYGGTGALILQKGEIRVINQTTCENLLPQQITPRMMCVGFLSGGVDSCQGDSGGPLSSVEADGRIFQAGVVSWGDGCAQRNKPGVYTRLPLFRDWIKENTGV

[6] = biological target: Tissue-type plasminogen activator (Homo sapiens, UniProt P00750); test: Inhibition of human tPAn after 15 mins using H-D-Ile-Pro-Arg-p-nitroanilide as substrate; method in brief: as §1
Sequence of Tissue-type plasminogen activator (Homo sapiens, UniProt P00750) (P00750 whole entry): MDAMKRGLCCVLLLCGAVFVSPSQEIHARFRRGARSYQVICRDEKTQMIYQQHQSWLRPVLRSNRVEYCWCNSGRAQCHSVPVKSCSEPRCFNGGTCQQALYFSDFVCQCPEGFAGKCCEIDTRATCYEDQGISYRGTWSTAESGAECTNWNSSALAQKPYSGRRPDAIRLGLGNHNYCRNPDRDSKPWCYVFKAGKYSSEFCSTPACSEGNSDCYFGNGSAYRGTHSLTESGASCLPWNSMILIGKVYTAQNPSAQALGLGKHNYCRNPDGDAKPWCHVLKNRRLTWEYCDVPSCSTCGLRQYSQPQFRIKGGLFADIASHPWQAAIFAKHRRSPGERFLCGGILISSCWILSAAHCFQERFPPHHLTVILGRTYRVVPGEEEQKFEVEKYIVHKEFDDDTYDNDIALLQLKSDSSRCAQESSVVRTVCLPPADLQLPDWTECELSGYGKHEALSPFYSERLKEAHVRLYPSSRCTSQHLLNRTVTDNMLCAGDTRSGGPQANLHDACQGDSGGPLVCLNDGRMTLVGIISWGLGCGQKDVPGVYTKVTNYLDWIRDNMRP

[7] = biological target: Urokinase-type plasminogen activator (Mus musculus) (UniProt P06869); test: Binding affinity to mouse uPA
Sequence of Urokinase-type plasminogen activator (Mus musculus) (P06869 21-178 limits assumed): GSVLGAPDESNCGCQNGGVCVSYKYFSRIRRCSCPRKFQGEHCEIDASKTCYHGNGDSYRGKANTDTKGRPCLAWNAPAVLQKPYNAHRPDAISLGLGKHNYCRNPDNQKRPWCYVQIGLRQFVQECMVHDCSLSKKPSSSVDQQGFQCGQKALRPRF
Sequence of Urokinase-type plasminogen activator (Mus musculus) (P06869 180-433 limits assumed): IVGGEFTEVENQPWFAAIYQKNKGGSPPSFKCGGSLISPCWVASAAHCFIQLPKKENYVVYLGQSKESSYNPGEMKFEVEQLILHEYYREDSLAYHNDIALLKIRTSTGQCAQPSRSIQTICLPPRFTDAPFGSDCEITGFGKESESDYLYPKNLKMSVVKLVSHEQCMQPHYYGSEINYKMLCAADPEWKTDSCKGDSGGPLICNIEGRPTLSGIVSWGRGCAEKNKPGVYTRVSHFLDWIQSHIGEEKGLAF

[8] = biological target: T2, Urokinase-type plasminogen activator (Homo sapiens, UniProt P00749); test: Binding affinity to human uPA
[9] = biological target: T2, Urokinase-type plasminogen activator; test: Inhibition of human uPA for 15 mins using pyro-Glu-Gly-Arg-p-nitroanilide as substrate
Coagulation factor XI = Coagulation factor XI (Homo sapiens, UniProt P03951); test: Inhibition of human coagulation factor 11a after 15 mins
Kallikrein-1 = Kallikrein-1 (Homo sapiens, UniProt P06870); test: Inhibition of human KLK1 after 15 mins using Val-Leu-Lys-p-nitroanilide as substrate; method in brief: as §1
Sequence of Kallikrein-1 (P06870 whole entry): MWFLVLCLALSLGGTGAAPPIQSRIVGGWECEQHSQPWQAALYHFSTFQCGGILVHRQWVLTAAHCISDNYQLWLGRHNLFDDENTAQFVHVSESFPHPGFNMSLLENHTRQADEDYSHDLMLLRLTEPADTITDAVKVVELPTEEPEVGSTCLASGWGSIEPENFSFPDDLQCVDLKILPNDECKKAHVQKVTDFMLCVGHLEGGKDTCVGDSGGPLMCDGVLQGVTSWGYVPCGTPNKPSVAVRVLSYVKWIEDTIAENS

[10] = biological target: Urokinase-type plasminogen activator (Mus musculus, UniProt P06869); test: Inhibition of mouse uPA for 15 mins using pyro-Glu-Gly-Arg-p-nitroanilide as substrate
Sequence of Urokinase-type plasminogen activator (Mus musculus, UniProt P06869) (P06869 21-178 limits assumed): as the sequence (P06869 21-178 limits assumed) above
Sequence of Urokinase-type plasminogen activator (Mus musculus, UniProt P06869) (P06869 180-433 limits assumed): as the sequence (P06869 180-433 limits assumed) above

Plasma kallikrein [11] = biological target: Plasma kallikrein (Mus musculus, UniProt P26262); test: Inhibition of mouse plasma kallikrein for 15 mins using H-D-Pro-Phe-Arg-p-nitroanilide as substrate; type: cell-free; method in brief: as §1
Sequence of Plasma kallikrein (Mus musculus, UniProt P26262) (P26262 20-390 limits assumed): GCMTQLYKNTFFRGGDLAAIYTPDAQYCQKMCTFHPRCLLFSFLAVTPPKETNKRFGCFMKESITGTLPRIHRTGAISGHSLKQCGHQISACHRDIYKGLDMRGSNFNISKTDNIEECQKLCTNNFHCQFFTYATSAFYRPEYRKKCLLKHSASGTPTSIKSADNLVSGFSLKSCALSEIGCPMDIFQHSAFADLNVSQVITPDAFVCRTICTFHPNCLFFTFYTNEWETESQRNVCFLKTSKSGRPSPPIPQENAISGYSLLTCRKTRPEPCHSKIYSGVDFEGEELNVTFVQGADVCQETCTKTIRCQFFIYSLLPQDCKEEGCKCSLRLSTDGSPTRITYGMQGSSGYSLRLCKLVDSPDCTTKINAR
Sequence of Plasma kallikrein (Mus musculus, UniProt P26262) (P26262 391-638 limits assumed): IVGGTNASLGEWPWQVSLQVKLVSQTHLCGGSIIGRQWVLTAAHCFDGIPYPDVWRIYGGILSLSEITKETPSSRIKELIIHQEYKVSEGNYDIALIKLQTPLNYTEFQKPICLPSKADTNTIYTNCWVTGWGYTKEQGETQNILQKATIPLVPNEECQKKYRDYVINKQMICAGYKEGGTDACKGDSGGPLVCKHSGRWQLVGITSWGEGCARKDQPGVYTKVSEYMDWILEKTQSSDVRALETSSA

Serine protease 1 = biological target: T3, Serine protease 1 (Bos taurus, UniProt P00760); test: Inhibition of bovine beta-trypsin after 15 mins using Bz-Ile-Glu(g-OR)-Gly-Arg-p-nitroanilide as substrate; method in brief: as §1
T3 sequence (P00760 whole entry): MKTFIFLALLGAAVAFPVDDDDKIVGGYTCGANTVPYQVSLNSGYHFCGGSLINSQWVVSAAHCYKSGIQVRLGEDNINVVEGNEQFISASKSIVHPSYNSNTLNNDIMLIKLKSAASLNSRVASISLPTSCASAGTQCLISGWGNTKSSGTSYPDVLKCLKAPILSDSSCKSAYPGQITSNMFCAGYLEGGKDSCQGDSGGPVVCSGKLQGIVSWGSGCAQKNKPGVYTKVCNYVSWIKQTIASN

Plasma kallikrein [12] = biological target: Plasma kallikrein (Homo sapiens, UniProt P03952); test: Inhibition of human plasma kallikrein for 15 mins using H-D-Pro-Phe-Arg-p-nitroanilide as substrate; type: cell-free
Sequence of Plasma kallikrein (Homo sapiens, UniProt P03952) (P03952 20-390 limits assumed): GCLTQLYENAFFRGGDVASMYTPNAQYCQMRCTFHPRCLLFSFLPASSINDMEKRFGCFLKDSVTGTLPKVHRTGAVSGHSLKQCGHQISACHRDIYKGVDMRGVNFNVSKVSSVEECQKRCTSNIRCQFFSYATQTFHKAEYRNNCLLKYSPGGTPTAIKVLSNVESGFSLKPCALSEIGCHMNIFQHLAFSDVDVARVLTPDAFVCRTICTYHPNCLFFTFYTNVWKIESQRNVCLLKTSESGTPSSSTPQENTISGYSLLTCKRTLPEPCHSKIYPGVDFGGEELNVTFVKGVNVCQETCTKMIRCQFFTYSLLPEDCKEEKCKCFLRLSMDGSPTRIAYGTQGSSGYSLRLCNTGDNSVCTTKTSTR
Sequence of Plasma kallikrein (Homo sapiens, UniProt P03952) (P03952 391-638 limits assumed): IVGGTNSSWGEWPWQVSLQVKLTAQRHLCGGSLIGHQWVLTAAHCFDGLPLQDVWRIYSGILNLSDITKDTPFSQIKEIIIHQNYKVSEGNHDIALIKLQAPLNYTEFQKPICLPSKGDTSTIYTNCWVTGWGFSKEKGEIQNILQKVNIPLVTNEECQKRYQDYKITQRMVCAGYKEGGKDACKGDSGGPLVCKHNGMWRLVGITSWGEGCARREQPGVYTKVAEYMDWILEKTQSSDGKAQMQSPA

Plasminogen [13] = biological target: Plasminogen (Homo sapiens, UniProt P00747); test: Inhibition of human plasmin after 15 mins using H-D-Ile-Pro-Arg-p-nitroanilide as substrate; method in brief: as §1
Plasminogen [14] = biological target: Plasminogen (Mus musculus, UniProt P20918); test: Inhibition of mouse plasmin after 15 mins using H-D-Ile-Pro-Arg-p-nitroanilide as substrate; method in brief: as §1
Sequence of Plasminogen (Mus musculus, UniProt P20918) (P20918 98-581 limits assumed): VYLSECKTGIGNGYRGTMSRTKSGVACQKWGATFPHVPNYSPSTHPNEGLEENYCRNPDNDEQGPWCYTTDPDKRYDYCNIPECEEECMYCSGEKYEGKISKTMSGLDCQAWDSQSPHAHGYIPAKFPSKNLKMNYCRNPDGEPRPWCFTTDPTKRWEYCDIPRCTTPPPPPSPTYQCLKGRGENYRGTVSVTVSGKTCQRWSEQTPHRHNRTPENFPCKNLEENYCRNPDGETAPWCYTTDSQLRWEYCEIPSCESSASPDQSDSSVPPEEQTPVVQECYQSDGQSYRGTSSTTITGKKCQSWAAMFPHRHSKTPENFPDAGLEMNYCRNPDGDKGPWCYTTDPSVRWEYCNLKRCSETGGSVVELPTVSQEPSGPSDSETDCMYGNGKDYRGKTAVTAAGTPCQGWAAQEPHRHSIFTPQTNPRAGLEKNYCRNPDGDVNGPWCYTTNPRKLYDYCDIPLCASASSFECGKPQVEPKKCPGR
Sequence of Plasminogen (Mus musculus, UniProt P20918) (P20918 582-812 limits assumed): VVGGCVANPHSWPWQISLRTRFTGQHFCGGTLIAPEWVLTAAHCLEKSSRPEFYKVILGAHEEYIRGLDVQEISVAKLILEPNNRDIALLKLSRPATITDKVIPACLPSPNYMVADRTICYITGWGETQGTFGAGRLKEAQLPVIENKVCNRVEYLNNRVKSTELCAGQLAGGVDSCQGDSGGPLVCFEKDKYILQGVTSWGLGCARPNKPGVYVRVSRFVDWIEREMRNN

Ki (Prothrombin [1]) [µM] | Ki [2] [µM] | Ki (Prothrombin [3]) [µM] | Ki [4] [µM] | Ki [5] [µM] | Ki [6] [µM] | Activity [7] [nM] | Activity [8] [nM] | Ki [9] [µM] | Ki (Coagulation factor XI) [µM] | Ki (Kallikrein-1) [µM] | Ki [10] [µM] | Ki (Plasma kallikrein [11]) [µM] | Ki (Serine protease 1) [µM] | Ki (Plasma kallikrein [12]) [µM] | Ki (Plasminogen [13]) [µM] | Ki (Plasminogen [14]) [µM] | Compound
> 1000 | > 1000 | > 1000 | > 1000 | > 1000 | > 1000 |  |  |  |  |  |  |  |  |  |  |  | CC(C)C[C@@H]1NC(=O)[C@H](C)NC(=O)[C@H](CC2CCN(C(=N)N)CC2)NC(=O)[C@H](Cc2ccccc2)NC(=O)[C@H](CCCNC(=N)N)NC(=O)[C@H](C)NC(=O)[C@@H]2CCCN2C(=O)[C@@H](N)CSSC[C@@H](C(=O)O)NC(=O)[C@H](Cc2ccccc2)NC1=O (H-CPARF[Ala(1-amidino-4-piperidyl)]ALFC-OH; disulfide 1-10)
> 1000 | > 1000 | > 1000 | > 1000 | > 1000 | > 1000 |  |  |  |  |  |  |  |  |  |  |  | CC(C)C[C@@H]1NC(=O)[C@H](C)NC(=O)[C@H](CC2CCN(C(=N)N)CC2)NC(=O)[C@H](Cc2ccccc2)NC(=O)[C@H](CCCNC(=N)N)NC(=O)[C@H](C)NC(=O)[C@@H]2CCCN2C(=O)[C@@H](N)CSSC[C@@H](C(=O)O)NC(=O)[C@H](Cc2c[nH]c3ccccc23)NC1=O (H-CPARF[Ala(1-amidino-4-piperidyl)]ALWC-OH; disulfide 1-10)
> 1000 | > 1000 | > 1000 | > 1000 | > 1000 | > 1000 | 2 | 530 |  |  |  |  |  |  |  |  |  | CC(C)C[C@@H]1NC(=O)[C@H](Cc2ccc(O)cc2)NC(=O)[C@H](CCCNC(=N)N)NC(=O)[C@H](CO)NC(=O)[C@H](Cc2ccc(O)cc2)NC(=O)[C@H](C)NC(=O)[C@@H]2CCCN2C(=O)[C@@H](N)CSSC[C@@H](C(=O)O)NC(=O)[C@H](CC(=O)O)NC1=O (H-CPAYSRYLDC-OH; disulfide 1-10)
> 1000 | > 1000 | > 1000 | > 1000 | > 1000 | > 1000 |  |  |  |  |  |  |  |  |  |  |  | CC(C)C[C@@H]1NC(=O)[C@H](Cc2ccc(O)cc2)NC(=O)[C@H](CC2CCN(C(=N)N)CC2)NC(=O)[C@H](CO)NC(=O)[C@H](Cc2ccc(O)cc2)NC(=O)[C@H](C)NC(=O)[C@@H]2CCCN2C(=O)[C@@H](N)CSSC[C@@H](C(=O)O)NC(=O)[C@H](CC(=O)O)NC1=O (H-CPAYS[Ala(1-amidino-4-piperidyl)]YLDC-OH; disulfide 1-10)
> 1000 | > 1000 | > 1000 | > 1000 | > 1000 | > 1000 |  |  | > 1000 | 12.1 | 0.384 | > 1000 | 0.043 | 14.1 | 0.022 | 12.5 | 3.42 | CC(C)C[C@@H]1NC(=O)[C@H](C)NC(=O)[C@H](CC2CCN(C(=N)N)CC2)NC(=O)[C@H](Cc2ccccc2)NC(=O)[C@H](CCCNC(=N)N)NC(=O)[C@H](CCCCN)NC(=O)[C@@H]2CCCN2C(=O)[C@@H](N)CSSC[C@@H](C(=O)O)NC(=O)[C@H](Cc2ccccc2)NC1=O (H-CPKRF[Ala(1-amidino-4-piperidyl)]ALFC-OH; disulfide 1-10)
